# Sampled rows, rich in hits. Any-hit rate of the full collection: about 2.1%.
# LMP1 NFkB inh – EBV LMP1-driven NF-kappaB luciferase reporter inhibitors, primary screen, cell-based, luminescence, single point; LMP1-induced NF-kappaB luciferase reporter cells; inhibition, % at 12.5 µM; actives 0.69% (n = 350,000); AID 504558, 2011; in the data active = inhibition above about 41%;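 note: 0% = neutral control wells and 100% = reference inhibitor control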
# PAX8 reporter – inhibitors of PAX8-driven TPO luciferase reporter, primary screen, RMG-I cells, single concentration; SteadyGlo, 24 h; inhibition, % at 12.6 µM; AID 652154, 2013; actives 1.2% (n = 360,000);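 active = mean replicate inhibition at least 60% with every replicate also reaching 60%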;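 note: luciferase light reporting Pax8 driven TPO promoter activity; plate controls were median of neutral control wells for no effect and mitoxantrone controls for full effect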
# Shn3 3UTR inh – reduction of Shn3 3'UTR firefly luciferase signal, primary screen, Schnurri-3 inhibitor project, cell-based, Clone20 osteoblasts, set 2; Clone20 osteoblast Shn3 3'UTR firefly luciferase, 24 h; inhibition, % at 12.5 µM; actives 0.52% (n = 360,000);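 active = mean inhibition of at least 75% with every replicate also reaching 75%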;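 note: 0% = median of neutral control wells and 100% = pilot-screen positive control compound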
# EWS-Fli block – EWS/Fli-driven NR0B1 reporter inhibitors, primary screen, A673 cells, NR0B1 luciferase, luminescence, MLPCN library. viability-normalised. inhibition, % at 12.6 µM. actives 0.67% (n = 350,000). AID 651661, 2012;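 active = mean inhibition of at least 50% after viability correction, with every replicate also passing that limit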;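 note: firefly luciferase signal divided by Alamar Blue viability fluorescence both relative to DMSO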
# aSyn UTR inh – MLPCN primary screen, SNCA 5' untranslated region | alpha-synuclein 5'UTR reporter, inhibitor activity | inhibition, % (tested at 7.5 µM) | actives 0.82% (n = 300,000) | AID 1813, 2009; in the data active = inhibition above about 60%;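 note: H4 neuroglioblastoma cells stably carrying SNCA 5'UTR luciferase fusion; 0% = DMSO wells and 100% = positive control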
# FN deposition inh – inhibitors of fibronectin matrix deposition, primary screen, AH1F cells, Alexa488-fibronectin fluorescence, plate reader | AH1F fibroblasts, overnight | inhibition, % at 12.6 µM | actives 0.086% (n = 350,000);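 active = mean inhibition across replicates of 30% or more, regardless of how many single replicates reach that level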;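 note: positive control wells lacked labelled fibronectin entirely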
#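 Material – AH1F fibroblast monolayer, labelled fibronectin deposition · Reagent – labelled fibronectin 24 nM · Timing – 1 h adhesion, overnight exposure · Measured by – fluorescence at 485 nm excitation, 525 nm emission · Read-out – inhibition of fibronectin deposition signal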
# An asterisk follows results filed as active; ? = inconclusive; · = no result given; ! = not confirmed by another sample.
SMILES,LMP1 NFkB inh,PAX8 reporter,Shn3 3UTR inh,EWS-Fli block,aSyn UTR inh,FN deposition inh
COc1ccc(NC(=O)C[C@H]2C(=O)N(CCc3ccccc3)C[C@@H]2c2ccc(OC)cc2)cc1,44*,-21,-8,-20,·,11
CC(C)(C)c1ccc(CN2C3=NCCCN3c3ccccc32)cc1,-4,24,88*,·,-62,10
COc1ccc([Si](C)(C)[C@@H]2[C@@H](CCO)O[C@]3(C(=O)N(Cc4ccccc4)c4ccc(N5C(=O)c6cccc7cccc5c67)cc43)[C@H]2C)cc1,·,88*,·,0,·,·
Cc1noc(C)c1S(=O)(=O)N(C)C[C@H]1Oc2ccc(NC(=O)Nc3ccc4c(c3)OCO4)cc2CC(=O)N([C@H](C)CO)C[C@@H]1C,·,23,·,-28,·,·
CC(C)(C)c1cc(C(=O)NNC(=O)Nc2cccc(Cl)c2)n(Cc2ccccc2)n1,53*,-9,24,14,·,1
O=C1CN(C(=O)Cn2ncc(Cl)c(Cl)c2=O)c2ccccc2N1,-46,95*,19,21,3,8
COc1ccc2c3c(n(C)c2c1)[C@H](CO)N(C(=O)Nc1ccc(F)cc1)CC31CCN(C(=O)c2ccc3c(c2)OCO3)CC1,·,77*,·,-8,·,-2
C#CCN(C[C@@H]1[C@@H](OC(=O)NCc2ccccc2F)[C@@H](OC(=O)NCc2ccccc2F)Cn2c(=O)n(CCCCCC)c(=O)n21)S(=O)(=O)c1ccc(C)cc1,-29,19,19,9,·,-11
N#Cc1c(N)nc(SCC(=O)C23CC4CC(CC(C4)C2)C3)c(C#N)c1-c1ccc(Cl)cc1,-1,·,-21,·,6,·
Cc1cc(NC(=O)c2ccccc2)c(Cl)cc1N,-5,8,12,34,64*,1
O=C(NCc1ccccc1)c1cccc(COc2ccc3c(c2)CCC3)c1,58*,17,-17,·,17,-1
C=C(C)COc1ccc(-c2[nH]ncc2-c2ccc(Br)cc2)c(O)c1,2,32,30,·,91*,2
COC(=O)C[C@@H]1CC[C@H]2[C@@H](COC[C@@H](O)CN2CCC(F)(F)F)O1,·,-18,·,0,·,2
C[C@H]1CCCCO[C@@H](CN(C)Cc2ccc3c(c2)OCO3)[C@@H](C)CN([C@@H](C)CO)C(=O)c2cc(NC(=O)Nc3ccc(C(F)(F)F)cc3)ccc2O1,·,-18,·,-5,·,-3
CC(C)C(=O)Nc1ccc2c(c1)C(=O)N(C)[C@@H]1CC[C@@H](CC(=O)O)O[C@@H]1CO2,·,-17,·,-2,·,-3
C[C@@H]1CN([C@@H](C)CO)C(=O)c2cccc(NS(=O)(=O)c3ccc(F)cc3)c2O[C@H]1CN(C)C,·,-3,·,9,·,4
CN1CCN(C(=O)C2=C[C@H](c3ccc(Br)cc3)C[C@H](OCc3ccc(CO)cc3)O2)CC1,·,-13,·,0,·,·
O=C(c1cc(-c2ccncc2)nc2c(Cl)cccc12)N1CCN(c2ccccc2F)CC1,-3,56,3,?,99*,4
O=C(c1cccnc1)N1C[C@H]2[C@@H](c3ccccc31)[C@H](CO)N2C(=O)Nc1ccc(F)cc1,·,-8,·,8,·,·
CCCCCCC[N+](CC)(CC)CCCCc1ccc(Cl)cc1,17,87*,?,19,·,-8
C[C@H]1CN([C@@H](C)CO)C(=O)c2cc(NC(=O)Cc3cn(C)c4ccccc34)ccc2O[C@@H]1CN(C)S(=O)(=O)c1cccs1,·,·,·,-8,·,·
C[C@@H](NC(=O)C[C@H]1C[C@@H]2c3cc(NC(=O)Nc4ccccc4F)ccc3O[C@@H]2[C@@H](CO)O1)c1ccccc1,·,20,·,2,·,·
CO[C@@H]1CN(C)C(=O)c2ccc(NC(=O)c3cc(C)on3)cc2OC[C@H](C)NC[C@@H]1C,·,·,·,-1,·,-6
CCCc1nc([N+](=O)[O-])c(S(=O)(=O)c2ccccc2)n1CC(C)C,11,86*,91*,-24,-18,·
Cc1ccc(N(CCC#N)C(=O)CCl)cc1C,2,?,-8,72*,-27,·
COc1ccc2c3c(n(C)c2c1)[C@@H](CO)N(C(=O)C1CCCC1)CC31CCN(C)CC1,·,-18,·,-5,·,·
COc1ccc2c3c(n(C)c2c1)[C@@H](CO)N(C(=O)Nc1ccc(F)cc1)CC31CCN(S(=O)(=O)c2cccc(C)c2)CC1,·,81*,·,-1,·,12
